This passage reports inhibition, CC50 and EC50 results from ChEMBL document CHEMBL1177662, “Anti-influenza activity of phenethylphenylphthalimide analogs derived from thalidomide” (Bioorg Med Chem, 2010).

In data set [1] the target is Polymerase acidic protein (Influenza A virus (A/Puerto Rico/8/1934(H1N1))) (UniProt P03433). The data set can be described thus: Inhibition of Influenza A (A/PR/8/34/ (H1N1)) RNA polymerase acidin protein endonuclease PA domain assessed as M13mp18 ss DNA at 1 uM. The procedure, abridged: (§1)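 Recombinant His-tagged PA N-terminal endonuclease domain (residues 1–220), expressed in E. coli and purified by Ni-agarose and anion exchange. 0.35 μg (about 0.1 μM final) in 100 μl buffer at pH 7.3, with 1 μg M13mp18 circular ssDNA substrate and compound at 1 or 10 μM. A no-enzyme control was included. Digestion read by agarose electrophoresis with ethidium bromide staining.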

For data set [2] the target is unchanged. The data set can be described thus: Inhibition of Influenza A (A/PR/8/34/ (H1N1)) RNA polymerase acidin protein endonuclease PA domain assessed as M13mp18 ss DNA at 10 uM. The method, boiled down:
as §1

Data set [3] in a line: Cytotoxicity against dog MDCK cells. It is filed as cell-based, Canis lupus familiaris. The method, boiled down: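 Confluent MDCK monolayers (MEM, 10% FBS, 37 °C) exposed without virus to compound (0.63–80 μM, DMSO vehicle), premixed with trypsin 30 min at 37 °C. Incubated 4 days at 34 °C, 5% CO2. Formaldehyde fixation, naphthol blue black staining of viable cells, OD630 read. Triplicate; CC50 estimated from dose–response curve.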

The subject of another data set is Influenza A virus. As to the kind of experiment: Antiviral activity against Influenza A (A/PR/8/34/ (H1N1)) infected in MDCK cells assessed as inhibition of virus-induced cell death. Type of data set: functional, organism-based. The note with it: A/Puerto Rico/8/1934(H1N1). The method, boiled down: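 Confluent MDCK monolayers (MEM, 10% FBS, 37 °C). Compound (0.63–80 μM, DMSO vehicle) premixed with 100 TCID50 H1N1 PR8 plus trypsin for 30 min at 37 °C, then added to PBS-washed cells. Incubated 4 days at 34 °C, 5% CO2. Formaldehyde-fixed, naphthol blue black stain, OD630 read. Viability scaled to mock (100%) and virus-only (0%) wells. Triplicate; EC50 estimated from dose–response curve.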

Each structure is given as a SMILES string. Calls of active or inactive are those of the source. The calls are words filed in the database; no cut-off is given here.

As for `COc1ccc(CCc2ccc(N3C(=O)c4c(Cl)c(Cl)c(Cl)c(Cl)c4C3=O)cc2)cc1`, the inhibition result in data set [1] and in data set [2] was “inactive” throughout.
The CC50 is the concentration that lowers cell viability or growth by half. One may read the EC50 as the concentration that produces a half-maximal response. For `O=C1c2c(Cl)c(Cl)c(Cl)c(Cl)c2C(=O)N1c1ccc(CCc2ccc(O)c(O)c2)cc1`, the inhibition entry in data set [1] and in data set [2] was “inactive” each time. The same compound returned a CC50 in data set [3] greater than 80 µM. Also, the EC50 in the data set on Influenza A virus is 24 µM.
In the case of `COc1ccc(CCc2ccc(N3C(=O)c4ccccc4C3=O)cc2)cc1OC`, the inhibition entry in data set [1] and in data set [2] was “inactive” each time.
With `O=C1c2c(Cl)c(Cl)c(Cl)c(Cl)c2C(=O)N1c1ccccc1CCc1ccccc1`, the inhibition entry in data set [1] and in data set [2] was “inactive” in each case.
For `O=C1c2c(Cl)c(Cl)c(Cl)c(Cl)c2C(=O)N1c1ccc(CCc2ccc(O)cc2)cc1`, the inhibition result in data set [1] and in data set [2] was “inactive” throughout.
Regarding `COc1ccc(/C=C/c2ccc(N3C(=O)c4c(Cl)c(Cl)c(Cl)c(Cl)c4C3=O)cc2)cc1OC`, the inhibition result in data set [1] and in data set [2] was “inactive” in each case.
Take `COc1ccc(CCc2ccccc2N2C(=O)c3c(Cl)c(Cl)c(Cl)c(Cl)c3C2=O)cc1OC`: the inhibition entry in data set [1] and in data set [2] was “inactive” throughout.
As for `O=C1c2ccccc2C(=O)N1c1ccc(CCc2ccccc2)cc1`, the inhibition entry in data set [1] and in data set [2] was “inactive” throughout.
On to `COc1ccc(CCc2cccc(N3C(=O)c4c(Cl)c(Cl)c(Cl)c(Cl)c4C3=O)c2)cc1`, for which the inhibition result in data set [1] and in data set [2] was “inactive” each time.
On to `COc1ccc(CCc2ccccc2N2C(=O)c3ccccc3C2=O)cc1OC`, for which the half-maximal cytotoxic concentration (CC50) in data set [3] was greater than 80 µM. In the data set on Influenza A virus, the EC50 is greater than 80 µM. The inhibition entry in data set [2] is “inactive”.
`O=C1c2c(Cl)c(Cl)c(Cl)c(Cl)c2C(=O)N1c1ccc(CCc2cccc(O)c2)cc1`: the inhibition result in data set [1] and in data set [2] was “inactive” in each case.
For `O=C1c2ccccc2C(=O)N1c1ccccc1CCc1ccccc1`, the inhibition entry in data set [1] and in data set [2] was “inactive” throughout.
Consider `O=C1c2ccccc2C(=O)N1c1ccc(CCc2cccc(O)c2)cc1`, for which the inhibition entry in data set [1] and in data set [2] was “inactive” in each case. The compound also displayed a CC50 in data set [3] greater than 80 µM. Moreover, in the data set on Influenza A virus, the EC50 was greater than 80 µM.
For the compound `COc1ccc(CCc2cccc(N3C(=O)c4c(Cl)c(Cl)c(Cl)c(Cl)c4C3=O)c2)cc1OC`, the inhibition result in data set [1] and in data set [2] was “inactive” each time.
As for `COc1ccc(CCc2ccc(N3C(=O)c4c(Cl)c(Cl)c(Cl)c(Cl)c4C3=O)cc2)cc1OC`, the inhibition entry in data set [1] and in data set [2] was “inactive” in each case.
`O=C1c2ccccc2C(=O)N1c1cccc(CCc2ccc(O)c(O)c2)c1`: the inhibition result in data set [1] was “inactive”. Also, in the data set with Influenza A virus, the EC50 was determined as 26 µM. The inhibition result in data set [2] is “Active”.
Take `COc1ccc(CCc2ccc(N3C(=O)c4ccccc4C3=O)cc2)cc1`: the inhibition result in data set [1] and in data set [2] was “inactive” in each case.
Turning to `O=C1c2c(Cl)c(Cl)c(Cl)c(Cl)c2C(=O)N1c1cccc(CCc2ccc(O)c(O)c2)c1`, the inhibition entry in data set [1] and in data set [2] was “inactive” throughout. The compound further yielded a half-maximal cytotoxic concentration (CC50) in data set [3] of 44 µM. In the data set on Influenza A virus, the EC50 was greater than 80 µM.
As to `O=C1c2c(Cl)c(Cl)c(Cl)c(Cl)c2C(=O)N1c1cccc(CCc2ccc(O)cc2)c1`, the inhibition entry in data set [1] and in data set [2] was “inactive” each time.
In the case of `O=C1c2c(Cl)c(Cl)c(Cl)c(Cl)c2C(=O)N1c1cccc(/C=C/c2ccccc2)c1`, the inhibition result in data set [1] and in data set [2] was “inactive” each time.
On to `O=C1c2c(Cl)c(Cl)c(Cl)c(Cl)c2C(=O)N1c1ccccc1CCc1ccc(O)c(O)c1`, for which the inhibition entry in data set [1] and in data set [2] was “inactive” in each case.
As for `O=C1c2c(Cl)c(Cl)c(Cl)c(Cl)c2C(=O)N1c1cccc(CCc2cccc(O)c2)c1`, the inhibition result in data set [1] and in data set [2] was “inactive” throughout.
Turning to `O=C1c2c(Cl)c(Cl)c(Cl)c(Cl)c2C(=O)N1c1ccc(CCc2ccccc2)cc1`, the inhibition entry in data set [1] and in data set [2] was “inactive” in each case.
Take `COc1cccc(CCc2ccc(N3C(=O)c4ccccc4C3=O)cc2)c1`: the inhibition entry in data set [1] and in data set [2] was “inactive” throughout.
Take `O=C1c2c(Cl)c(Cl)c(Cl)c(Cl)c2C(=O)N1c1ccc(/C=C/c2ccccc2)cc1`: the inhibition entry in data set [1] and in data set [2] was “inactive” throughout.
With `O=C1c2ccccc2C(=O)N1c1ccc(CCc2ccc(O)cc2)cc1`, the inhibition result in data set [1] and in data set [2] was “inactive” each time.
On to `COc1ccc(/C=C/c2cccc(N3C(=O)c4c(Cl)c(Cl)c(Cl)c(Cl)c4C3=O)c2)cc1OC`, for which the inhibition result in data set [1] and in data set [2] was “inactive” each time.
As for `O=C1c2ccccc2C(=O)N1c1ccc(/C=C/c2ccccc2)cc1`, the inhibition result in data set [1] and in data set [2] was “inactive” each time.
As to `COc1cccc(CCc2ccc(N3C(=O)c4c(Cl)c(Cl)c(Cl)c(Cl)c4C3=O)cc2)c1`, the inhibition result in data set [1] and in data set [2] was “inactive” throughout.
As to `O=C1c2ccccc2C(=O)N1c1ccc(/C=C/c2ccc(O)c(O)c2)cc1`, the inhibition result in data set [1] and in data set [2] was “inactive” each time.
`O=C1c2c(Cl)c(Cl)c(Cl)c(Cl)c2C(=O)N1c1cccc(CCc2ccccc2)c1`: the inhibition entry in data set [1] and in data set [2] was “inactive” throughout.
For `COc1ccc(CCc2cccc(N3C(=O)c4ccccc4C3=O)c2)cc1OC`, the inhibition entry in data set [1] and in data set [2] was “inactive” throughout.
As for `O=C1c2c(Cl)c(Cl)c(Cl)c(Cl)c2C(=O)N1c1cccc(/C=C/c2ccc(O)c(O)c2)c1`, the inhibition entry in data set [1] and in data set [2] was “inactive” each time.
For `O=C1c2ccccc2C(=O)N1c1ccccc1CCc1ccc(O)c(O)c1`, in data set [1], the inhibition result is “inactive”. In data set [3], this compound registered a 50% cytotoxic concentration (CC50) greater than 80 µM. Further, in the data set with Influenza A virus, the EC50 came out at 48 µM. In data set [2], the inhibition result is “Active”.
`O=C1c2c(Cl)c(Cl)c(Cl)c(Cl)c2C(=O)N1c1ccc(/C=C\c2ccccc2)cc1`: the inhibition result in data set [1] and in data set [2] was “inactive” in each case.
Take `O=C1c2c(Cl)c(Cl)c(Cl)c(Cl)c2C(=O)N1c1cccc(/C=C\c2ccccc2)c1`: the inhibition result in data set [1] and in data set [2] was “inactive” in each case.
As for `COc1cccc(CCc2cccc(N3C(=O)c4c(Cl)c(Cl)c(Cl)c(Cl)c4C3=O)c2)c1`, the inhibition entry in data set [1] and in data set [2] was “inactive” each time.
